Tests used:
Cholinesterase [1] = molecular target: T1, Cholinesterase (Homo sapiens, UniProt P06276); test: Inhibition of human recombinant BuChE expressed in HEK293 cells using S-butyrylthiocholine iodide as substrate preincubated for 30 mins followed by substrate addition measured after 30 mins by Ellman's method
How it was run: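 Ellman assay in 0.1 M phosphate buffer pH 8.0 with 0.05 U/mL BuChE and 0.35 mM DTNB. Serial inhibitor dilutions pre-incubated 30 min at 37 °C, then 0.5 mM S-butyrylthiocholine iodide (final) added. Reaction followed at least 30 min at 405 nm. IC50 from dose-response curves; mean ± S.E.M., at least three experiments in triplicate.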

Acetylcholinesterase [2] = molecular target: T2, Acetylcholinesterase (Homo sapiens, UniProt P22303); test: Inhibition of human recombinant AChE expressed in HEK293 cells using acetylthiocholine iodide as substrate preincubated for 30 mins followed by substrate addition measured after 30 mins by Ellman's method
[3] = molecular target: T3, Amine oxidase [flavin-containing] A (Homo sapiens, UniProt P21397); test: Inhibition of human recombinant MAOA using p-tyramine as substrate preincubated for 30 mins followed by substrate addition measured for 1 hr by horse-radish peroxidase/amplex red-based fluorometric method
T3 sequence (P21397 whole entry): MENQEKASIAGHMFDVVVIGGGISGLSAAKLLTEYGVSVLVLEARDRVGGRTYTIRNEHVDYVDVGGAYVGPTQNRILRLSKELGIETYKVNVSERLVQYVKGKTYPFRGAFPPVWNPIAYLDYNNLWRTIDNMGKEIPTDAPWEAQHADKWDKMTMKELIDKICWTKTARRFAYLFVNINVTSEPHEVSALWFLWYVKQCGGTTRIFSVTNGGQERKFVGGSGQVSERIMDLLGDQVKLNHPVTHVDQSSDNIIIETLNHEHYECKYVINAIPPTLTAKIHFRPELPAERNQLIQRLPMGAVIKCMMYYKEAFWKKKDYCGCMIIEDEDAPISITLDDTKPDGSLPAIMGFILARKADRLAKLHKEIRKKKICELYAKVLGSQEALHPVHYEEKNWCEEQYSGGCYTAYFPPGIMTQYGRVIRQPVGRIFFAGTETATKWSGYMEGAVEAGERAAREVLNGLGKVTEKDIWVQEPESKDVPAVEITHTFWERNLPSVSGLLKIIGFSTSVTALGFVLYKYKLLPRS

[4] = molecular target: T4, Amine oxidase [flavin-containing] B (Homo sapiens, UniProt P27338); test: Inhibition of human recombinant MAOB using p-tyramine as substrate preincubated for 30 mins followed by substrate addition measured for 1 hr by horse-radish peroxidase/amplex red-based fluorometric method
T4 sequence (P27338 whole entry): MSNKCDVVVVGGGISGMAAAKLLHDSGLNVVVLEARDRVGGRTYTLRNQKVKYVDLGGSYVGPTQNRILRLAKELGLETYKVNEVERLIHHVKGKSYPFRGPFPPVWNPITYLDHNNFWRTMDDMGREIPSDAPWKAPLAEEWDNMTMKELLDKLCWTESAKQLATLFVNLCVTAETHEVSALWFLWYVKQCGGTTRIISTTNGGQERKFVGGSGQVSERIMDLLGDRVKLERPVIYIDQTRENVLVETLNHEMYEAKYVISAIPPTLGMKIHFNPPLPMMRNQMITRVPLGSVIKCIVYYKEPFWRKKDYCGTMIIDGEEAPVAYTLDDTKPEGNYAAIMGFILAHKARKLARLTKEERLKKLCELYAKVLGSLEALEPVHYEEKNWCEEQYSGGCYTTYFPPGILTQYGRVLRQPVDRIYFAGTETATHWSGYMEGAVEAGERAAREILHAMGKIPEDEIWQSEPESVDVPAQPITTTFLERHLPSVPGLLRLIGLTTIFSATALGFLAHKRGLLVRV

[5] = molecular target: T3, Amine oxidase [flavin-containing] A; test: Inhibition of human recombinant MAOA using p-tyramine as substrate measured for 1 hr by horse-radish peroxidase/amplex red-based fluorometric method
How it was run: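 Human recombinant MAO-A (360 mU/mL) pre-incubated 30 min at 37 °C with serial inhibitor dilutions. Reaction started with 1 mM p-tyramine, 40 U/mL HRP and 25 μM Amplex UltraRed (final) in 0.25 mM sodium phosphate pH 7.4. Resorufin fluorescence (ex 530/em 590) read continuously ≥1 h. Water controls, no-substrate blanks. IC50 from dose-response curves; mean ± S.E.M., ≥3 experiments in triplicate.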

[6] = molecular target: T3, Amine oxidase [flavin-containing] A; test: Inhibition of human recombinant MAOA using p-tyramine as substrate preincubated for 15 mins followed by substrate addition measured for 1 hr by horse-radish peroxidase/amplex red-based fluorometric method
How it was run: (§1)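 Time-dependent series: hrMAO-A pre-incubated with increasing inhibitor concentrations for varied times (0–240 min) before addition of p-tyramine. Fluorometric HRP/Amplex UltraRed read-out as in the standard assay (1 mM p-tyramine, pH 7.4 phosphate, ex 530/em 590). IC50 derived from a dose-response curve at each pre-incubation time.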

[7] = molecular target: T3, Amine oxidase [flavin-containing] A; test: Inhibition of human recombinant MAOA using p-tyramine as substrate preincubated for 60 mins followed by substrate addition measured for 1 hr by horse-radish peroxidase/amplex red-based fluorometric method; how it was run: as §1
[8] = molecular target: T3, Amine oxidase [flavin-containing] A; test: Inhibition of human recombinant MAOA using p-tyramine as substrate preincubated for 120 mins followed by substrate addition measured for 1 hr by horse-radish peroxidase/amplex red-based fluorometric method; how it was run: as §1
[9] = molecular target: T3, Amine oxidase [flavin-containing] A; test: Inhibition of human recombinant MAOA using p-tyramine as substrate preincubated for 180 mins followed by substrate addition measured for 1 hr by horse-radish peroxidase/amplex red-based fluorometric method; how it was run: as §1
[10] = molecular target: T3, Amine oxidase [flavin-containing] A; test: Inhibition of human recombinant MAOA using p-tyramine as substrate preincubated for 240 mins followed by substrate addition measured for 1 hr by horse-radish peroxidase/amplex red-based fluorometric method; how it was run: as §1
[11] = Metal chelating activity of the compound assessed as compound-Zn2+ complex formation at 10 uM after 15 hrs by UV-Vis spectrophotometric method; format: physicochemical
How it was run: (§2)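 Run in distilled water at room temperature: UV-Vis spectra (220–300 nm, 1 cm quartz) of 10 μM compound with CuSO4 or ZnSO4 at 1–5 μM. Complexation followed at 262 nm. Stoichiometry by Job's method: 21 mixtures, total concentration 10 μM, proportions varied 0–100%.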

[12] = Metal chelating activity of the compound assessed as compound-Cu2+ complex formation at 10 uM after 5 mins by UV-Vis spectrophotometric method; format: physicochemical; how it was run: as §2
Acetylcholinesterase [13] = molecular target: T2, Acetylcholinesterase; test: Mixed-type inhibition of human recombinant AChE expressed in HEK293 cells using acetylthiocholine iodide as substrate preincubated for 30 mins followed by substrate addition measured after 30 mins by Lineweaver-Burk plot analysis
Cholinesterase [14] = molecular target: T1, Cholinesterase; test: Mixed-type inhibition of human recombinant BuChE expressed in HEK293 cells using S-butyrylthiocholine iodide as substrate preincubated for 30 mins followed by substrate addition measured after 30 mins by Lineweaver-Burk plot analysis

T2 sequence (P22303 whole entry): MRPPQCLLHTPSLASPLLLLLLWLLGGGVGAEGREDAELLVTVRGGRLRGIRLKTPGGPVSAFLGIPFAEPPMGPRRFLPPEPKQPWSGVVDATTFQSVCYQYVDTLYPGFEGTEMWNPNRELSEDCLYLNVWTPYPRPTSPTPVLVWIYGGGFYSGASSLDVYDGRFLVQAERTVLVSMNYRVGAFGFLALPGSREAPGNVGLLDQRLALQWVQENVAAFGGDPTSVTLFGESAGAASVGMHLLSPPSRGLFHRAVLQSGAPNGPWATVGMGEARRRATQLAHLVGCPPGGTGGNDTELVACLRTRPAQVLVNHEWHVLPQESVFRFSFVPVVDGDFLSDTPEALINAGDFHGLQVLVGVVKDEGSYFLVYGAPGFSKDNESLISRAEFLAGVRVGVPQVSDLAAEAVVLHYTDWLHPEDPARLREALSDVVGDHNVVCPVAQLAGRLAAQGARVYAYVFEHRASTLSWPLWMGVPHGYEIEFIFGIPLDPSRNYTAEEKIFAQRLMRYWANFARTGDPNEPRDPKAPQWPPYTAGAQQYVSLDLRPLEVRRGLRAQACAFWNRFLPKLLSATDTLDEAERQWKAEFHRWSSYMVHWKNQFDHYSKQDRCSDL
T1 sequence (P06276 whole entry): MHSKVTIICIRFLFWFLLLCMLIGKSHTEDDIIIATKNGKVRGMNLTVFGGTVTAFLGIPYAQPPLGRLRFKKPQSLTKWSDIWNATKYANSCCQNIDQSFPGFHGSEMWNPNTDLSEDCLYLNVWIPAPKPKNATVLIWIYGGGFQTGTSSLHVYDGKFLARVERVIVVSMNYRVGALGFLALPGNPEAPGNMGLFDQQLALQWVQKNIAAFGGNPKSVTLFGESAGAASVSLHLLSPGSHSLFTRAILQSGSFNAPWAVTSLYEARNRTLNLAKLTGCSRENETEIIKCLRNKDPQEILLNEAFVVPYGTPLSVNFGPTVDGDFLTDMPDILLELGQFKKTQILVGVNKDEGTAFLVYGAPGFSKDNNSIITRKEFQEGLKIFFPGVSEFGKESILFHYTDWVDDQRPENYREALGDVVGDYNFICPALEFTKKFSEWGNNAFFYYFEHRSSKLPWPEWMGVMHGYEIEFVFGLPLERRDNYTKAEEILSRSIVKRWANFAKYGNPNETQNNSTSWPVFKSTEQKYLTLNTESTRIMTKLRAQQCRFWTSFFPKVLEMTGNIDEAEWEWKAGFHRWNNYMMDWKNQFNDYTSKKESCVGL

SMILES	IC50 (Cholinesterase [1])	IC50 (Acetylcholinesterase [2])	IC50 [3]	IC50 [4]	other results
C#CCN(C)CCCOc1ccc(Cl)cc1Cl [CLORGILINE]	> 500 µM	> 500 µM	–	–	–
C#CCN(Cc1ccc2cccc(O)c2n1)C(C#N)C1CCN(Cc2ccccc2)CC1 (centres undefined)	0.03 µM	64.2 µM	10.2 µM	> 100 µM	–
C#CCN(C)[C@H](C)Cc1ccccc1 [SELEGILINE]	> 500 µM	> 500 µM	–	–	–
C#CCN(Cc1ccc(O)c2ncccc12)C(C#N)CCC1CCN(Cc2ccccc2)CC1 (centres undefined)	2.1 µM	0.35 µM	6.7 µM	11.8 µM	–
C#CCN(Cc1ccc2cccc(O)c2n1)CC1CCN(Cc2ccccc2)CC1	0.064 µM	9.7 µM	46.5 µM	> 100 µM	–
C#CCN(Cc1ccc2cccc(O)c2n1)C(C#N)CCC1CCN(Cc2ccccc2)CC1 (centres undefined)	0.039 µM	0.029 µM	6.2 to 10.1 µM	> 100 µM	Ki (Cholinesterase [1]): 0.052 µM; Ki (Acetylcholinesterase [2]): 0.015 µM; IC50 [5]: 187 µM; IC50 [6]: 20.8 µM; IC50 [7]: 3.8 µM; IC50 [8]: 1.9 µM; IC50 [9]: 1.6 µM; IC50 [10]: 1.1 µM; Activity [11]: Active; Activity [12]: Active; Ki (Acetylcholinesterase [13]): 0.0149 µM; Ki (Cholinesterase [14]): 0.0525 µM
C#CCN(Cc1ccc2cccc(O)c2n1)C(C#N)CC1CCN(Cc2ccccc2)CC1 (centres undefined)	0.002 µM	3.3 µM	12.2 µM	> 100 µM	–
C#CCN(CCC1CCN(Cc2ccccc2)CC1)Cc1ccc2cccc(O)c2n1	0.079 µM	4.1 µM	35.6 µM	> 100 µM	–
C#CCN(CCCC1CCN(Cc2ccccc2)CC1)Cc1ccc2cccc(O)c2n1	0.023 µM	1.5 µM	37 µM	> 100 µM	–

Source: ChEMBL document CHEMBL3861952, “Donepezil-like multifunctional agents: Design, synthesis, molecular modeling and biological evaluation” (Eur J Med Chem, 2016)
